Legend:
Endothelin-1 receptor [1] = target: T1, Endothelin-1 receptor (Homo sapiens, UniProt P25101); experiment: Inhibition of specific binding of [125-I]ET-1 to human endothelin A receptor
T1 sequence (P25101 whole entry): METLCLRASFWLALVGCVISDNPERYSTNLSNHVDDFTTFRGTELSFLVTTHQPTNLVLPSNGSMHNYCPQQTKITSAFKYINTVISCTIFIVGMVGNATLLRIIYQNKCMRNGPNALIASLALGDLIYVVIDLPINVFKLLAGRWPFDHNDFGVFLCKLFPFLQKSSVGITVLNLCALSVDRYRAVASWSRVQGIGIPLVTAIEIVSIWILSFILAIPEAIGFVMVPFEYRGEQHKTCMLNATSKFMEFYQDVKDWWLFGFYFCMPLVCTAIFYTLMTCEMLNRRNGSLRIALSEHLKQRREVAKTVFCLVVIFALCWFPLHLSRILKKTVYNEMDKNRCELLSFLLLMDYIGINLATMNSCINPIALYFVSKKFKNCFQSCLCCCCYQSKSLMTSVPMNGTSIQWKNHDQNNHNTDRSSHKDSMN

[2] = target: T2, Endothelin-1 receptor (Homo sapiens) (UniProt P25101); experiment: Percent inhibition at 10 uM of displacement of radiolabeled endothelin-1 [125-I]ET-1 from membranes prepared from cloned human Endothelin A receptor expressed in mouse erythroleukemic (MEL) cells; assay type: cell membranes
T2 sequence (whole entry): T1 sequence (P25101 whole entry)

Rattus norvegicus [3] = experiment: Mean dose ratio(MDR) for inhibition of pressor response 3 hr after oral administration of compound at 10 mg/kg to conscious, normotensive rats; assay type: functional
Summary of the method: (§1)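 Male Alderley Park Wistar rats (220–260 g, n = 6) were catheterized (arterial and venous) under Saffan anesthesia and tested conscious. Cumulative big ET-1 i.v. dose–response curves (0.1–4.0 nmol/kg) were run before and at set times after oral compound. The big ET-1 dose raising mean arterial pressure by 30 mmHg gave the dose-ratio shift, averaged to a mean dose ratio.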

[4] = Acidity constant was measured; assay type: ADME
Rattus norvegicus [5] = experiment: Mean dose ratio(MDR) for inhibition of pressor response 5 min after intravenous administration of compound at 10 mg/kg to pithed rats; assay type: functional
Summary of the method: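 Male Alderley Park Wistar rats (280–320 g, n = 4) were pithed under halothane, with arterial and venous catheters placed. Cumulative big ET-1 dose–response curves (0.1–4.0 nmol/kg) were run before and 5 min after i.v. compound. The big ET-1 dose raising mean arterial pressure by 30 mmHg gave the dose ratio, reported as a mean with 95% confidence limits.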

Rattus norvegicus [6] = experiment: Mean dose ratio(MDR) for inhibition of pressor response 1 hr after oral administration of compound at 10 mg/kg to conscious, normotensive rats; assay type: functional; summary of the method: as §1
Rattus norvegicus [7] = experiment: Mean dose ratio(MDR) for inhibition of pressor response 5 hr after oral administration of compound at 10 mg/kg to conscious, normotensive rats; assay type: functional; summary of the method: as §1
Rattus norvegicus [8] = experiment: Mean dose ratio(MDR) for inhibition of pressor response 0.5 hr after oral administration of compound at 10 mg/kg to conscious, normotensive rats; assay type: functional; summary of the method: as §1
Endothelin-1 receptor [9] = target: T1, Endothelin-1 receptor; experiment: Inhibition of specific binding of [125-I] ET-1 to human Endothelin A receptor
Summary of the method: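 Membranes from mouse erythroleukemic MEL-C88 cells expressing cloned human ETA were incubated with [125I]ET-1 (30 pM final) and competing ligands for 180 min at 30 °C. Incubation was stopped by filtration through GF/B filters, and bound radioligand was counted by gamma counting. pIC50 was taken from inhibition of specific binding; n is given per compound.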

Cavia porcellus = species: Cavia porcellus; experiment: Antagonism of ET-A induced contractile response in guinea pig portal vein; assay type: functional; conditions: read-out: pA2 (converted)
Summary of the method: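 A portal vein ring (about 4 mm) from guinea pigs of either sex (>250 g, n = 3–6) was held for isometric recording of circular muscle in oxygenated Krebs (95% O2/5% CO2) at 32 °C. After about 1.5 h equilibration, a cumulative partial big ET-1 curve was run in 3-fold steps up to >100 mg tension.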

Row | Structure (SMILES) | IC50 (Endothelin-1 receptor [1]) | inhibition [2] | other results
1 | CN(C)c1cccc2c(S(=O)(=O)Nc3ccc(Br)nn3)cccc12 | 251 nM | 95% | 
2 | Cc1noc(NS(=O)(=O)c2cccc3c(N(C)C)cccc23)c1C [BMS-182874] |  | 98% | MDR (Rattus norvegicus [3]): 2.18; pKa [4]: 4.5; MDR (Rattus norvegicus [5]): 2.68; MDR (Rattus norvegicus [6]): 2.28; MDR (Rattus norvegicus [7]): 1.55; MDR (Rattus norvegicus [8]): 3.37
3 | CN(C)c1cccc2c(S(=O)(=O)Nc3cnc(Cl)cn3)cccc12 | 158 nM | 97% | 
4 | CN(C)c1cccc2c(S(=O)(=O)Nc3ccc(Cl)nn3)cccc12 | 200 nM | 70% | 
5 | Cc1cc(NS(=O)(=O)c2cccc3c(N(C)C)cccc23)nnc1Cl | 5010 nM | 64% | 
6 | CN(C)c1cccc2c(S(=O)(=O)Nc3cccnn3)cccc12 |  | < 30% | 
7 | COc1ccc(NS(=O)(=O)c2cccc3c(N(C)C)cccc23)nn1 | 316 nM | 92% | 
8 | CN(C)c1cccc2c(S(=O)(=O)Nc3cnccn3)cccc12 | 1000 nM | 58% | 
9 | CN(C)c1cccc2c(S(=O)(=O)Nc3ncc(Br)nc3OCc3ccccc3)cccc12 |  | < 30% | 
10 | CCOc1ccc(NS(=O)(=O)c2cccc3c(N(C)C)cccc23)nn1 | 3980 nM | 64% | 
11 | CNc1cccc2c(S(=O)(=O)Nc3ncc(Br)nc3OC)cccc12 | 15.8 nM | 100% | 
12 | CN(C)c1cccc2c(S(=O)(=O)Nc3ccc(Cl)cc3)cccc12 | 7940 nM | 30% | 
13 | CN(C)c1cccc2c(S(=O)(=O)Nc3ncccn3)cccc12 |  | 54% | 
14 | COc1nc(Br)cnc1NS(=O)(=O)c1cccc2ccccc12 |  | 83% | 
15 | CCNc1cccc2c(S(=O)(=O)Nc3ncc(Br)nc3OC)cccc12 | 2.51 nM | 95% | 
16 | CN(C)c1cccc2c(S(=O)(=O)Nc3cccnc3)cccc12 |  | < 30% | 
17 | CCN(C)c1cccc2c(S(=O)(=O)Nc3ncc(Br)nc3OC)cccc12 |  | 99% | IC50 (Endothelin-1 receptor [9]): 12.6 nM
18 | CN(C)c1cccc2c(S(=O)(=O)Nc3ccc(C#N)nn3)cccc12 |  | < 30% | 
19 | CN(C)c1cccc2c(S(=O)(=O)Nc3ccccn3)cccc12 |  | < 30% | 
20 | Cc1ccc(NS(=O)(=O)c2cccc3c(N(C)C)cccc23)nn1 | 1580 nM | 68% | 

More lines, main results first:

Row | IC50 (Endothelin-1 receptor [1]) | inhibition [2] | Structure (SMILES) | other results
21 | 1260 nM | 81% | CN(C)c1cccc2c(S(=O)(=O)Nc3ccc(Cl)nc3)cccc12 | 
22 | 63.1 nM | 93% | COc1nc(Br)cnc1NS(=O)(=O)c1cccc2c(N(C)C)cccc12 | 
23 | 631 nM | 96% | Cc1nc(Br)cnc1NS(=O)(=O)c1cccc2c(N(C)C)cccc12 | 
24 |  | 81% | CN(C)c1cccc2c(S(=O)(=O)Nc3ncc(Br)nc3O)cccc12 | 
25 | 2000 nM | 95% | CN(C)c1cccc2c(S(=O)(=O)Nc3ccc(Cl)cn3)cccc12 | 
26 | 5010 nM |  | CN(C)c1cccc2c(S(=O)(=O)Nc3ncc(Br)[nH]c3=O)cccc12 | 
27 | 251 nM | 95% | CN(C)c1cccc2c(S(=O)(=O)Nc3ccc(Br)nc3)cccc12 | 
28 | 3160 nM | 72% | CN(C)c1cccc2c(S(=O)(=O)Nc3ccc(Br)cc3)cccc12 | 
29 | 1580 nM | 84% | CN(C)c1cccc2c(S(=O)(=O)Nc3ncc(Cl)cn3)cccc12 | 
30 | 2510 nM | 68% | CCc1nc(Br)cnc1NS(=O)(=O)c1cccc2c(N(C)C)cccc12 | 
31 | 316 nM | 94% | Cc1cc(Br)cnc1NS(=O)(=O)c1cccc2c(N(C)C)cccc12 | 
32 | 1260 nM | 91% | Cc1cnc(NS(=O)(=O)c2cccc3c(N(C)C)cccc23)cn1 | 
33 | 2000 nM | 80% | CN(C)c1cccc2c(S(=O)(=O)Nc3ncc(Br)cn3)cccc12 | 
34 | 631 nM | 88% | CN(C)c1cccc2c(S(=O)(=O)Nc3cnc(Br)nc3)cccc12 | 
35 | 10000 nM | 54% | Cc1nc(NS(=O)(=O)c2cccc3c(N(C)C)cccc23)ccc1Br | 
36 | 1580 nM | 79% | Cc1ccc(NS(=O)(=O)c2cccc3c(N(C)C)cccc23)nc1 | 
37 |  | < 30% | CN(C)c1cccc2c(S(=O)(=O)Nc3ncc(Br)nc3C#N)cccc12 | 
38 | 7.94 nM | 98% | COc1nc(C)cnc1NS(=O)(=O)c1cccc2c(N(C)C)cccc12 | 
39 | 126 nM | 96% | CN(C)c1cccc2c(S(=O)(=O)Nc3cnc(Br)cn3)cccc12 | 
40 | 1580 nM | 91% | CN(C)c1cccc2c(S(=O)(=O)Nc3ccc(Br)cn3)cccc12 | 
41 |  | < 30% | CCCc1nc(Br)cnc1NS(=O)(=O)c1cccc2c(N(C)C)cccc12 | 
42 | 5010 nM | 84% | CN(C)c1cccc2c(S(=O)(=O)Nc3ccc(I)cn3)cccc12 | 
43 | 398 nM | 89% | Cc1cc(Cl)nnc1NS(=O)(=O)c1cccc2c(N(C)C)cccc12 | 
44 | 10 nM | 97% | COc1nc(Cl)cnc1NS(=O)(=O)c1cccc2c(N(C)C)cccc12 | MDR (Rattus norvegicus [3]): 2.54; pKa [4]: 5; Kb (Cavia porcellus): 63.1 nM; MDR (Rattus norvegicus [5]): 8.87; MDR (Rattus norvegicus [6]): 4.42; MDR (Rattus norvegicus [7]): 2.07; MDR (Rattus norvegicus [8]): 3.91
45 | 501 nM | 92% | CCOc1nc(Br)cnc1NS(=O)(=O)c1cccc2c(N(C)C)cccc12 | 

Reference: ChEMBL document CHEMBL1129980, “New non-peptide endothelin-A receptor antagonists: synthesis, biological properties, and structure-activity relationships of 5-(dimethylamino)-N-pyridyl-,-N-pyrimidinyl-,-N-pyridazinyl-, and -N-pyrazinyl-1-naphthalenesulfonamides” (J Med Chem, 1997)
